{"source": "ChEMBL document CHEMBL1909595", "about": "“Characterization of a novel and selective CB1 antagonist as a radioligand for receptor occupancy studies” (Bioorg Med Chem Lett, 2011)", "key": {"Plasma [1]": {"test_system": "Plasma", "test": "Free plasma concentration in Sprague-Dawley rat at 10 mg/kg, po measured 6 hrs post dose", "assay_type": "ADME, organism-based", "set-up": "dose 10 mg/kg, route oral", "conditions": "in vivo; call rule not given here"}, "Plasma [2]": {"test_system": "Plasma", "test": "Free plasma concentration in Sprague-Dawley rat at 1 mg/kg, po measured 6 hrs post dose", "assay_type": "ADME, organism-based", "set-up": "dose 1 mg/kg, route oral", "conditions": "in vivo"}, "Rattus norvegicus [3]": {"test_system": "Rattus norvegicus", "test": "Antiobesity activity in Sprague-Dawley rat assessed as reduction in food intake at 30 mg/kg, po measured after 20 hrs", "assay_type": "functional", "set-up": "scale not given: the % may be the effect or the level left", "summary_of_the_method": "(§1)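 Male Sprague-Dawley rats, six per group, trained to bar-press for food pellets in operant chambers. Dosed p.o. in 10% DMAC/10% EtOH/10% Cremophor/70% water at 2 ml/kg. Two 20 h sessions starting at dark-cycle onset, 4 h apart. The first session was the baseline used to balance groups. Pellets counted at 1, 2, 4, 8, 12 and 20 h after lock-out. One-way ANOVA with Fisher PLSD.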"}, "Plasma [4]": {"test_system": "Plasma", "test": "Free plasma concentration in Sprague-Dawley rat at 0.1 mg/kg, po measured 6 hrs post dose", "assay_type": "ADME, organism-based", "set-up": "dose 0.1 mg/kg, route oral", "conditions": "in vivo"}, "Rattus norvegicus [5]": {"test_system": "Rattus norvegicus", "test": "Ex vivo receptor occupancy of CB1 receptor in Sprague-Dawley rat at 0.03 mg/kg, po measured 6 hrs post dose", "assay_type": "functional", "summary_of_the_method": "(§2)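 Male Sprague-Dawley rats were dosed p.o. (0.03–30 mg/kg, vehicle 10% DMAC/cremophor/ethanol, 2 ml/kg) 1 h before the dark cycle. Brains were taken 6 h post-dose, three per group, frozen and cut into 20 µm cryosections. Sections pre-incubated 30 s, then 6 min with 40 nM [3H]BMS-725519 in chilled HEPES buffer. Nonspecific binding by 5 µM unlabelled BMS-725519. Three 30 s washes. Cerebellar density measured by phosphor imaging (DLU/mm², background-subtracted); occupancy expressed relative to vehicle specific binding.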"}, "Rattus norvegicus [6]": {"test_system": "Rattus norvegicus", "test": "Antiobesity activity in Sprague-Dawley rat assessed as reduction in food intake at 10 mg/kg, po measured after 20 hrs", "assay_type": "functional", "set-up": "scale not given: the % may be the effect or the level left", "summary_of_the_method": "as §1"}, "Plasma [7]": {"test_system": "Plasma", "test": "Free plasma concentration in Sprague-Dawley rat at 0.03 mg/kg, po measured 6 hrs post dose", "assay_type": "ADME, organism-based", "set-up": "dose 0.03 mg/kg, route oral", "conditions": "in vivo"}, "Cannabinoid receptor 1 [8]": {"target": "T1, Cannabinoid receptor 1 (Rattus norvegicus, UniProt P20272)", "T1 sequence (P20272 whole entry)": "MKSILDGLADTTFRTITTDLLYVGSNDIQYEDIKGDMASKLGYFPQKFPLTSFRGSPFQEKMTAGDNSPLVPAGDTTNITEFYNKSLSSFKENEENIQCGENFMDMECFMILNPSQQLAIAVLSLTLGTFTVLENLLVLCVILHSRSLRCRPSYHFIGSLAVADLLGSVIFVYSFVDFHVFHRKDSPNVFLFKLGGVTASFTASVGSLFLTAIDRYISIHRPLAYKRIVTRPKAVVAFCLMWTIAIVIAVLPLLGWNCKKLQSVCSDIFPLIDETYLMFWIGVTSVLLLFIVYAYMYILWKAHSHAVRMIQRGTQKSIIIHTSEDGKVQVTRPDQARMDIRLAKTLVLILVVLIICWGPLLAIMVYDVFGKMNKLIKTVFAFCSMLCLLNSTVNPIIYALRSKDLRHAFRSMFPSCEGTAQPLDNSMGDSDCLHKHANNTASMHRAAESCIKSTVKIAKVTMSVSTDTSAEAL", "test": "Displacement of [3H]-SR-141716 from rat CB1 receptor"}, "Rattus norvegicus [9]": {"test_system": "Rattus norvegicus", "test": "Ex vivo receptor occupancy of CB1 receptor in Sprague-Dawley rat at 0.3 mg/kg, po measured 6 hrs post dose", "assay_type": "functional", "summary_of_the_method": "as §2"}, "Rattus norvegicus [10]": {"test_system": "Rattus norvegicus", "test": "Antiobesity activity in Sprague-Dawley rat assessed as reduction in food intake at 0.3 mg/kg, po measured after 20 hrs", "assay_type": "functional", "set-up": "scale not given: the % may be the effect or the level left", "summary_of_the_method": "as §1"}, "Rattus norvegicus [11]": {"test_system": "Rattus norvegicus", "test": "Ex vivo receptor occupancy of CB1 receptor in Sprague-Dawley rat at 3 mg/kg, po measured 6 hrs post dose", "assay_type": "functional", "summary_of_the_method": "as §2"}, "Cannabinoid receptor 1 [12]": {"target": "T2, Cannabinoid receptor 1 (Homo sapiens, UniProt P21554)", "T2 sequence (P21554 whole entry)": "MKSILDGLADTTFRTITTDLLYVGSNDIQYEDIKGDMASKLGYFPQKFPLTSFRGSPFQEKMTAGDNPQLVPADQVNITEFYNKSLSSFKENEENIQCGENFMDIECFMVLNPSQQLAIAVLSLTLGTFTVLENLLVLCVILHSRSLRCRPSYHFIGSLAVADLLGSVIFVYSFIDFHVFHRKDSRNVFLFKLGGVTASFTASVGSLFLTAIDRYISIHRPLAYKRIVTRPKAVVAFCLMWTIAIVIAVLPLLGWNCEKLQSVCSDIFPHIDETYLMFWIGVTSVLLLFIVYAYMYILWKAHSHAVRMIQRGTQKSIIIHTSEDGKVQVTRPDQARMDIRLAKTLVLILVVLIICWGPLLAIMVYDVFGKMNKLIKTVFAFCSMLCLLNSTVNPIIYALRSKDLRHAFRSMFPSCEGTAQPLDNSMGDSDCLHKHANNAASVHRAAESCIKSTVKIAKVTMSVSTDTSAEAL", "test": "Displacement of [3H]-SR-141716 from human CB1 receptor"}, "Rattus norvegicus [13]": {"test_system": "Rattus norvegicus", "test": "Antiobesity activity in Sprague-Dawley rat assessed as reduction in food intake at 3 mg/kg, po measured after 20 hrs", "assay_type": "functional", "set-up": "scale not given: the % may be the effect or the level left", "summary_of_the_method": "as §1"}, "Rattus norvegicus [14]": {"test_system": "Rattus norvegicus", "test": "Antiobesity activity in Sprague-Dawley rat assessed as reduction in food intake at 1 mg/kg, po measured after 20 hrs", "assay_type": "functional", "set-up": "scale not given: the % may be the effect or the level left", "summary_of_the_method": "as §1"}, "Rattus norvegicus [15]": {"test_system": "Rattus norvegicus", "test": "Antiobesity activity in Sprague-Dawley rat assessed as reduction in food intake at 0.03 mg/kg, po measured after 20 hrs", "assay_type": "functional", "set-up": "scale not given: the % may be the effect or the level left", "summary_of_the_method": "as §1"}, "Rattus norvegicus [16]": {"test_system": "Rattus norvegicus", "test": "Ex vivo receptor occupancy of CB1 receptor in Sprague-Dawley rat at 30 mg/kg, po measured 6 hrs post dose", "assay_type": "functional", "summary_of_the_method": "as §2"}, "[17]": {"test": "Protein binding in human", "assay_type": "ADME"}, "Plasma [18]": {"test_system": "Plasma", "test": "Free plasma concentration in Sprague-Dawley rat at 3 mg/kg, po measured 6 hrs post dose", "assay_type": "ADME, organism-based", "set-up": "dose 3 mg/kg, route oral", "conditions": "in vivo"}, "Rattus norvegicus [19]": {"test_system": "Rattus norvegicus", "test": "Ex vivo receptor occupancy of CB1 receptor in Sprague-Dawley rat at 1 mg/kg, po measured 6 hrs post dose", "assay_type": "functional", "summary_of_the_method": "as §2"}, "Rattus norvegicus [20]": {"test_system": "Rattus norvegicus", "test": "Antiobesity activity in Sprague-Dawley rat assessed as reduction in food intake at 0.1 mg/kg, po measured after 20 hrs", "assay_type": "functional", "set-up": "scale not given: the % may be the effect or the level left", "summary_of_the_method": "as §1"}, "Plasma [21]": {"test_system": "Plasma", "test": "Free plasma concentration in Sprague-Dawley rat at 0.3 mg/kg, po measured 6 hrs post dose", "assay_type": "ADME, organism-based", "set-up": "dose 0.3 mg/kg, route oral", "conditions": "in vivo"}, "Cannabinoid receptor 1 [22]": {"target": "T1, Cannabinoid receptor 1", "test": "Displacement of [3H]BMS-725519 from rat brain CB1 receptor after 45 mins by autoradiography"}, "Plasma [23]": {"test_system": "Plasma", "test": "Free plasma concentration in Sprague-Dawley rat at 30 mg/kg, po measured 6 hrs post dose", "assay_type": "ADME, organism-based", "set-up": "dose 30 mg/kg, route oral", "conditions": "in vivo"}, "Cannabinoid receptor 2": {"target": "Cannabinoid receptor 2 (Homo sapiens, UniProt P34972)", "sequence (P34972 whole entry)": "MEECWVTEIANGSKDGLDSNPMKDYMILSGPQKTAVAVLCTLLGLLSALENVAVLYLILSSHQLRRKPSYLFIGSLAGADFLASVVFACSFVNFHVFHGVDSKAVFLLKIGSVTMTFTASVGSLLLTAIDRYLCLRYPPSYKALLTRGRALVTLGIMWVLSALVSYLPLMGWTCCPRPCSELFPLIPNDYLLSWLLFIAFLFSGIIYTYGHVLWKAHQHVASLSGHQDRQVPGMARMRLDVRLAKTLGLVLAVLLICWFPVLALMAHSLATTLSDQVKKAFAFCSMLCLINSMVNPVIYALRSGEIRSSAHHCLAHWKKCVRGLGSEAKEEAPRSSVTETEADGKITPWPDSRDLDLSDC", "test": "Displacement of [3H]-CP55940 from human CB2 receptor"}, "Rattus norvegicus [24]": {"test_system": "Rattus norvegicus", "test": "Ex vivo receptor occupancy of CB1 receptor in Sprague-Dawley rat at 0.1 mg/kg, po measured 6 hrs post dose", "assay_type": "functional", "summary_of_the_method": "as §2"}, "Rattus norvegicus [25]": {"test_system": "Rattus norvegicus", "test": "Ex vivo receptor occupancy of CB1 receptor in Sprague-Dawley rat at 10 mg/kg, po measured 6 hrs post dose", "assay_type": "functional", "summary_of_the_method": "as §2"}, "Cannabinoid receptor 1 [26]": {"target": "T2, Cannabinoid receptor 1", "test": "Binding affinity to human CB1 receptor expressed in CHO cells after 90 mins by scintillation counting", "assay_type": "cell-based", "summary_of_the_method": "(§3)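 Rat whole-brain or CHO (human CB1) membranes were homogenized in 10 mM HEPES/1 mM EGTA pH 7.4 with protease inhibitors, DTT and sucrose. Centrifuged at 1000 g, then the pellet was taken at 100,000 g and resuspended in 20 mM HEPES, 1 mM EGTA, 1 mM DTT, 1 mM MgCl2. Saturation with increasing [3H]BMS-725519; nonspecific binding by cold BMS-725519. 90 min at room temperature, GF/B filtration, scintillation counting. Kd and Bmax derived.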"}, "Brain [27]": {"test_system": "Brain", "test": "Drug uptake in brain of CB1 receptor knockout mouse at 10 uM", "assay_type": "ADME, tissue-based", "conditions": "in vivo"}, "Brain [28]": {"test_system": "Brain", "test": "Drug uptake in brain of mouse expressing CB1 receptor at 10 uM", "assay_type": "ADME, tissue-based", "conditions": "in vivo"}, "Cannabinoid receptor 1 [29]": {"target": "T1, Cannabinoid receptor 1", "test": "Binding affinity to rat brain CB1 receptor after 90 mins by scintillation counting", "summary_of_the_method": "as §3"}}, "data": [{"smiles": "O=c1n(Cc2ccc(C(F)(F)F)nc2)nc2c(-c3ccncc3)c(-c3ccc(Cl)cc3)cnn12", "values": [{"measurement": "Cp(f)", "setting": "Plasma [1]", "result": 531, "unit": "nM"}, {"measurement": "Cp(f)", "setting": "Plasma [2]", "result": 49.4, "unit": "nM"}, {"measurement": "Activity", "setting": "Rattus norvegicus [3]", "result": 72.5, "unit": "%"}, {"measurement": "Cp(f)", "setting": "Plasma [4]", "result": 5.4, "unit": "nM"}, {"measurement": "Activity", "setting": "Rattus norvegicus [5]", "result": 12.7, "unit": "%"}, {"measurement": "Activity", "setting": "Rattus norvegicus [6]", "result": 67.4, "unit": "%"}, {"measurement": "Cp(f)", "setting": "Plasma [7]", "result": 1.5, "unit": "nM"}, {"measurement": "Kd", "setting": "Cannabinoid receptor 1 [8]", "result": 12.4, "unit": "nM"}, {"measurement": "Activity", "setting": "Rattus norvegicus [9]", "result": 20.6, "unit": "%"}, {"measurement": "Activity", "setting": "Rattus norvegicus [10]", "result": 22.3, "unit": "%"}, {"measurement": "Activity", "setting": "Rattus norvegicus [11]", "result": 55.6, "unit": "%"}, {"measurement": "Kd", "setting": "Cannabinoid receptor 1 [12]", "result": 4.6, "unit": "nM"}, {"measurement": "Activity", "setting": "Rattus norvegicus [13]", "result": 41.5, "unit": "%"}, {"measurement": "Activity", "setting": "Rattus norvegicus [14]", "result": 23.7, "unit": "%"}, {"measurement": "Activity", "setting": "Rattus norvegicus [15]", "result": 0, "unit": "%"}, {"measurement": "Activity", "setting": "Rattus norvegicus [16]", "result": 74.1, "unit": "%"}, {"measurement": "fraction unbound", "setting": "[17]", "result": 0.05}, {"measurement": "Cp(f)", "setting": "Plasma [18]", "result": 112, "unit": "nM"}, {"measurement": "Activity", "setting": "Rattus norvegicus [19]", "result": 29.8, "unit": "%"}, {"measurement": "Activity", "setting": "Rattus norvegicus [20]", "result": 0, "unit": "%"}, {"measurement": "Cp(f)", "setting": "Plasma [21]", "result": 15.3, "unit": "nM"}, {"measurement": "IC50", "setting": "Cannabinoid receptor 1 [22]", "result": 37, "unit": "nM"}, {"measurement": "Cp(f)", "setting": "Plasma [23]", "result": 1047, "unit": "nM"}, {"measurement": "Kd", "setting": "Cannabinoid receptor 2", "result": "> 10000", "unit": "nM"}, {"measurement": "Activity", "setting": "Rattus norvegicus [24]", "result": 14.3, "unit": "%"}, {"measurement": "Activity", "setting": "Rattus norvegicus [25]", "result": 64.5, "unit": "%"}]}, {"smiles": "[3H]c1cc(-c2cnn3c(=O)n(Cc4ccc(C(F)(F)F)nc4[3H])nc3c2-c2ccncc2)ccc1Cl", "values": [{"measurement": "Kd", "setting": "Cannabinoid receptor 1 [26]", "result": 3.95, "unit": "nM"}, {"measurement": "Drug uptake", "setting": "Brain [27]", "result": "Not Active"}, {"measurement": "Drug uptake", "setting": "Brain [28]", "result": "Active"}, {"measurement": "Kd", "setting": "Cannabinoid receptor 1 [29]", "result": 29.1, "unit": "nM"}]}]}
